ChEMBL document CHEMBL4619796, “Discovery of 3-Quinazolin-4(3H)-on-3-yl-2,N-dimethylpropanamides as Orally Active and Selective PI3Kα Inhibitors” (ACS Med Chem Lett, 2020)

Tests used:
[1] = Clearance in Beagle dog cryopreserved hepatocytes incubated for 10 mins under shaking condition by LC-MS/MS analysis; assay type: ADME, cell-based, Canis lupus familiaris, Hepatocyte; settings: read-out: CLH
[2] = Oral bioavailability in Sprague-Dawley rat at 3 mg/kg by HPLC analysis; assay type: ADME, organism-based; settings: in vivo
[3] = molecular target: T1, Phosphatidylinositol 4,5-bisphosphate 3-kinase catalytic subunit delta isoform (Homo sapiens, UniProt O00329); assay: Inhibition of PI3Kdelta in human Jeko1 cells assessed as reduction in AKT phosphorylation at residue S473 measured after 2 hrs by sandwich ELISA
T1 sequence (O00329 whole entry): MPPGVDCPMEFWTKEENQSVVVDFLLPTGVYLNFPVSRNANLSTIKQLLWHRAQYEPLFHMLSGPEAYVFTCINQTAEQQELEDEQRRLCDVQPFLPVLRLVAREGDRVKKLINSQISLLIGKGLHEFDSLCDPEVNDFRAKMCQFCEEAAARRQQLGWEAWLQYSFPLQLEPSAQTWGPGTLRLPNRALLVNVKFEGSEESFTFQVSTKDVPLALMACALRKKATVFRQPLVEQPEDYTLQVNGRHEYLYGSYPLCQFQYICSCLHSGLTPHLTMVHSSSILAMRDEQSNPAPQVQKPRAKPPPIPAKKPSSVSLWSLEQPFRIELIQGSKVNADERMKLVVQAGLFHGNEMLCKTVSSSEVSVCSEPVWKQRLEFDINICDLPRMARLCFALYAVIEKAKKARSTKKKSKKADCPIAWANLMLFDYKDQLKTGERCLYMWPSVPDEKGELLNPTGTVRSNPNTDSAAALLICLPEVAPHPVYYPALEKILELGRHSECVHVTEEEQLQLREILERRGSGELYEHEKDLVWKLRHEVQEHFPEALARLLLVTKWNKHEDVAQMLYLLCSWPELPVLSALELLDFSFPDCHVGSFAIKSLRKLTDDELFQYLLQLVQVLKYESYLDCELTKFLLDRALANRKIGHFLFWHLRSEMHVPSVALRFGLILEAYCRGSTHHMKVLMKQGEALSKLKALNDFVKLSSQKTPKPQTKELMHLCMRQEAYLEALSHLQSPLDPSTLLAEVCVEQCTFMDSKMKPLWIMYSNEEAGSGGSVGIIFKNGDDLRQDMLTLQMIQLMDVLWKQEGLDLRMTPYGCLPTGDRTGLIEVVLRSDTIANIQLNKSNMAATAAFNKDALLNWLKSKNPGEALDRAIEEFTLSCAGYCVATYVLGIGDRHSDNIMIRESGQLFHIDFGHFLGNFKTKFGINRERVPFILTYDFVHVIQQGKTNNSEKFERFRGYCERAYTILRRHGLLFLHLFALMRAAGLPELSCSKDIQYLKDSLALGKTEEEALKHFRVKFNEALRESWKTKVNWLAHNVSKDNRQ

[4] = Clearance in BALB/c mouse at 1 mg/kg, […] by HPLC analysis; assay type: ADME, organism-based; settings: in vivo
[5] = Oral bioavailability in BALB/c mouse at 10 mg/kg by HPLC analysis; assay type: ADME, organism-based; settings: in vivo
[6] = Half life in BALB/c mouse at 1 mg/kg, iv by HPLC analysis; settings: in vivo
[7] = Half life in Sprague-Dawley rat at 1 mg/kg, iv by HPLC analysis; assay type: ADME, organism-based; settings: in vivo
[8] = Inhibition of PI3K in human MCF7 cells assessed as reduction in AKT phosphorylation at residue S473 incubated for 2 hrs followed by insulin addition by ELISA; assay type: cell-based; settings: MCF7, 2 h
[9] = Dose normalized AUC (0 to last) in Sprague-Dawley rat at 3 mg/kg, po by HPLC analysis; assay type: ADME, organism-based; settings: in vivo
[10] = Metabolic stability in human liver microsomes assessed as parent compound remaining at 10 uM preincubated for 10 mins in water bath followed by NADPH addition and measured after 60 mins by LC-MS/MS analysis; assay type: ADME, Microsome; settings: read-out: Stability
[11] = Volume of distribution in BALB/c mouse at 1 mg/kg, iv by HPLC analysis; settings: in vivo
BT-474 [12] = assay: Antitumor activity against PI3KCA mutant human BT474 cells xenografted in BALB/c nude mouse assessed as tumor growth inhibition at 15 mg/kg, po administered once daily and measured after 30 days by caliper method relative to control; assay type: functional; settings: BT-474, po, 720 h, read-out: TGI
Mus musculus [13] = assay: In vivo inhibition of PI3K in BALB/c nude mouse xenografted with PI3KCA mutant human BT474 cells assessed as reduction in AKT phosphorylation at 15 to 40 mg/kg, po administered once daily by Western blot analysis; assay type: functional, organism-based; settings: BT-474, TDE = time-dependent effect
Method in brief: (§1)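 Mice bearing BT-474 subcutaneous xenografts were dosed orally in vehicle 0.5% MC + 0.2% Tween 80. Tumor Akt phosphorylation was assessed for time and dose dependence.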

BT-474 [14] = assay: Antitumor activity against PI3KCA mutant human BT474 cells xenografted in BALB/c nude mouse assessed as tumor growth inhibition at 30 mg/kg, po administered once daily and measured after 30 days by caliper method relative to control; assay type: functional; settings: BT-474, po, 720 h, read-out: TGI
[15] = Protein binding in human plasma measured after 4 hrs by LC-MS/MS analysis; assay type: ADME, cell-free; settings: read-out: PPB (converted)
[16] = molecular target: Phosphatidylinositol 4,5-bisphosphate 3-kinase catalytic subunit beta isoform (Homo sapiens, UniProt P42338); assay: Inhibition of PI3Kbeta in human MDA-MB-468 cells assessed as reduction in AKT phosphorylation at residue S473 measured after 30 mins by sandwich ELISA
[17] = Metabolic stability in Beagle dog liver microsomes assessed as parent compound remaining at 10 uM preincubated for 10 mins in water bath followed by NADPH addition and measured after 60 mins by LC-MS/MS analysis; assay type: ADME, Canis lupus familiaris, Microsome; settings: read-out: Stability
[18] = molecular target: Phosphatidylinositol 4,5-bisphosphate 3-kinase catalytic subunit alpha isoform (Homo sapiens, UniProt P42336); assay: Inhibition of PI3Kalpha (unknown origin) using PIP2:3PS peptide as substrate preincubated for 15 mins followed by ATP addition at Km concentration and further incubated for 150 mins by ADP-Glo assay
[19] = Clearance in Sprague-Dawley rat at 1 mg/kg, iv by HPLC analysis; assay type: ADME, organism-based; settings: in vivo
Mus musculus [20] = assay: In vivo inhibition of PI3K in po dosed BALB/c nude mouse xenografted with PI3KCA mutant human BT474 cells assessed as reduction in AKT phosphorylation administered once daily measured after 1 to 4 hrs by Western blot analysis; assay type: functional, organism-based; settings: BT-474; method in brief: as §1
BT-474 [21] = assay: Antitumor activity against PI3KCA mutant human BT474 cells xenografted in BALB/c nude mouse assessed as tumor growth inhibition at 40 mg/kg, po administered once daily and measured after 30 days by caliper method relative to control; assay type: functional; settings: BT-474, po, 720 h, read-out: TGI
[22] = Clearance in CD-1 mouse cryopreserved hepatocytes incubated for 10 mins under shaking condition by LC-MS/MS analysis; assay type: ADME, cell-based, Hepatocyte; settings: read-out: CLH
[23] = Protein binding in CD-1 mouse plasma measured after 4 hrs by LC-MS/MS analysis; assay type: ADME, cell-free; settings: read-out: PPB (converted)
[24] = Metabolic stability in cynomolgus monkey liver microsomes assessed as parent compound remaining at 10 uM preincubated for 10 mins in water bath followed by NADPH addition and measured after 60 mins by LC-MS/MS analysis; assay type: ADME, Macaca fascicularis, Microsome; settings: read-out: Stability

Phosphatidylinositol 4,5-bisphosphate 3-kinase catalytic subunit beta isoform, sequence (P42338 whole entry, canonical isoform): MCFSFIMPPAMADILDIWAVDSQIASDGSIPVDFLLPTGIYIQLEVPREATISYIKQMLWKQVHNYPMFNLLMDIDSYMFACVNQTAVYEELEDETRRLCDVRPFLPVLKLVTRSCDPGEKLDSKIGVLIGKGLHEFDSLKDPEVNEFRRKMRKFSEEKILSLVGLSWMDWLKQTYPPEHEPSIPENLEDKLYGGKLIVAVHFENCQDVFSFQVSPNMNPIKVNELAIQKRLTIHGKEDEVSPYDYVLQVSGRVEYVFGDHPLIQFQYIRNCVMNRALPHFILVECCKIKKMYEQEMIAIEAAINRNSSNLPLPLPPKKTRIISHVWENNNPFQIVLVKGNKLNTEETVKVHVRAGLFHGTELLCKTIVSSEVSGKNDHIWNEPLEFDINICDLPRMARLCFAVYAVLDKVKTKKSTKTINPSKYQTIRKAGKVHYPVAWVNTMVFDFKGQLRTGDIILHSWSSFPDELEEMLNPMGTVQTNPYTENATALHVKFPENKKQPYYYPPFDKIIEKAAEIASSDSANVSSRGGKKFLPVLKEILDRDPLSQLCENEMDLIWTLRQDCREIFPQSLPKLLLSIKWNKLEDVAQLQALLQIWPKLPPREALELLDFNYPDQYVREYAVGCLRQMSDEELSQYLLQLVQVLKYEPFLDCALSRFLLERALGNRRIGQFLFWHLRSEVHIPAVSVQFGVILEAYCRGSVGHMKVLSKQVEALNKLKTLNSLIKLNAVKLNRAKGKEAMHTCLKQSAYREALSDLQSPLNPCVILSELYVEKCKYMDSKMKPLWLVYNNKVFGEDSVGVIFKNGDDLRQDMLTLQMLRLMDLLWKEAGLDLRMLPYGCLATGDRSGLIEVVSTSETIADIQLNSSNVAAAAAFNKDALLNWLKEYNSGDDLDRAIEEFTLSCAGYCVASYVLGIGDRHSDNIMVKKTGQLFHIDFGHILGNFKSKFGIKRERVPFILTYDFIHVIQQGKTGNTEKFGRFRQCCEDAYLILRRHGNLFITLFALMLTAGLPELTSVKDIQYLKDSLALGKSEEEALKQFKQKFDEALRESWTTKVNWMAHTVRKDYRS
Phosphatidylinositol 4,5-bisphosphate 3-kinase catalytic subunit alpha isoform, sequence (P42336 whole entry, canonical isoform): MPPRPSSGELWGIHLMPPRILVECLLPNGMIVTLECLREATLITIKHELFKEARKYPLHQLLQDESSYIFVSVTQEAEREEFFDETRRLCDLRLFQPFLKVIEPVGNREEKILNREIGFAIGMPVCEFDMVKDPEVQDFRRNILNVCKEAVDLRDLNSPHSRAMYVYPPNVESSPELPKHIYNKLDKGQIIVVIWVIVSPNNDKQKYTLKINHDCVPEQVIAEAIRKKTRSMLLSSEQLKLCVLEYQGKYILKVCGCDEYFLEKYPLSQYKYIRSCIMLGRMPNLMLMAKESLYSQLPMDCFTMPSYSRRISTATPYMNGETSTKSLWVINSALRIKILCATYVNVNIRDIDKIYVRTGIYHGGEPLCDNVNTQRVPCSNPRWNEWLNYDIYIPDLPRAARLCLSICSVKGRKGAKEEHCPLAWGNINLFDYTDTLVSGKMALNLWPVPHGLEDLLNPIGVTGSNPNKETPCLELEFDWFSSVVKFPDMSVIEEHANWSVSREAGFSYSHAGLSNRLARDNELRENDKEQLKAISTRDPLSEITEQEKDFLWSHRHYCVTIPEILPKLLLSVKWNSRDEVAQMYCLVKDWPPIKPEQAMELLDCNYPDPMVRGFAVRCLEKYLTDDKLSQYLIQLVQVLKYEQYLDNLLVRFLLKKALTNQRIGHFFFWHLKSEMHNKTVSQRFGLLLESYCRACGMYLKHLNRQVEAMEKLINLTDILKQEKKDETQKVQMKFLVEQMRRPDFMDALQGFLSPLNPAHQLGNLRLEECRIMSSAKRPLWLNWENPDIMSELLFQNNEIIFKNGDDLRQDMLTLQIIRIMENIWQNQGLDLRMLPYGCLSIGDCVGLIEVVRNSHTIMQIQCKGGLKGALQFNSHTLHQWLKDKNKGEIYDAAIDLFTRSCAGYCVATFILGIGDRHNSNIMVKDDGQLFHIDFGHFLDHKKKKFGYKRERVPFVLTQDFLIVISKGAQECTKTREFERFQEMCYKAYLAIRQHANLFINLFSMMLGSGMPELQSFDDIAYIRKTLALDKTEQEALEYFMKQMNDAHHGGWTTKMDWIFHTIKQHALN

## CNC(=O)[C@H](C)Cn1cnc2ccc(-c3cnc(OC)c(NS(=O)(=O)c4ccc(F)cc4Cl)c3)cc2c1=O
[1]
  CLint scaled: < 44 mL/min/kg
[2]
  bioavailability: 46.9%
[3]
  IC50: 183 nM
[4]
  CL/F: 4.2 mL/min/kg
[5]
  bioavailability: 59.4%
[6]
  half-life: 0.966 h
[7]
  half-life: 1.22 h
[8]
  IC50: 32.9 nM
[9]
  AUClast/dose: 2711 nM·h
[10]
  remaining at 1 h, 10 µM: 44.6%
[11]
  Vd: 0.179 L/kg
BT-474 [12]
  inhibition in vivo at 15 mg/kg: 62.5%
Mus musculus [13]
  inhibition: Tde
BT-474 [14]
  inhibition in vivo at 30 mg/kg: 86%
[15]
  fraction unbound at 4 h: 0.014
[16]
  IC50: 1390 nM
[17]
  remaining at 1 h, 10 µM: 53.9%
[18]
  IC50: 1.8 nM
[19]
  clearance: 5.28 mL/min/kg
Mus musculus [20]
  inhibition: Dose-dependent effect
BT-474 [21]
  inhibition in vivo at 40 mg/kg: 90.7%
[22]
  CLint scaled: 642 mL/min/kg
[23]
  fraction unbound at 4 h: 0.014
[24]
  remaining at 1 h, 10 µM: 13.7%
